Assay results published in ChEMBL document CHEMBL4431302, “Vobatensines A-F, Cytotoxic Iboga-Vobasine Bisindoles from Tabernaemontana corymbosa” (J Nat Prod, 2016).
pIC50: −log10 of the molar value.

Assays:
[1] = Growth inhibition of human KB/S cells after 72 hrs by MTT assay; type: functional
Procedure, shortened: (§1)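 Cytotoxicity run by a previously reported procedure, with vincristine and cisplatin as positive controls.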

KB/VJ300 [2] = experiment: Growth inhibition of human KB/VJ300 cells after 72 hrs by MTT assay; type: functional, cell-based; conditions: KB/VJ300, 72 h; procedure, shortened: as §1
PC-3 = experiment: Growth inhibition of human PC3 cells after 72 hrs by MTT assay; type: functional, cell-based; conditions: PC-3, 72 h; procedure, shortened: as §1
LNCaP = experiment: Growth inhibition of human LNCAP cells after 72 hrs by MTT assay; type: functional, cell-based; procedure, shortened: as §1
MCF7 = experiment: Growth inhibition of human MCF7 cells after 72 hrs by MTT assay; type: functional, cell-based; conditions: MCF7, 72 h; procedure, shortened: as §1
MDA-MB-231 = experiment: Growth inhibition of human MDA-MB-231 cells after 72 hrs by MTT assay; type: functional, cell-based; conditions: MDA-MB-231, 72 h; procedure, shortened: as §1
A549 = experiment: Growth inhibition of human A549 cells after 72 hrs by MTT assay; type: functional, cell-based; conditions: A549, 72 h; procedure, shortened: as §1
HCT-116 = experiment: Growth inhibition of human HCT116 cells after 72 hrs by MTT assay; type: functional, cell-based; conditions: HCT-116, 72 h; procedure, shortened: as §1
HT-29 = experiment: Growth inhibition of human HT-29 cells after 72 hrs by MTT assay; type: functional, cell-based; conditions: HT-29, 72 h; procedure, shortened: as §1
KB/VJ300 [3] = experiment: Growth inhibition of human KB/VJ300 cells after 72 hrs in presence of vincristine by MTT assay; type: functional, cell-based; conditions: KB/VJ300, 72 h
Procedure, shortened: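 Vincristine-resistant KB/VJ300 cells were exposed to test compound together with vincristine at 0.1 μg/mL, a multidrug-resistance reversal set-up. Cytotoxicity was run by a previously reported procedure, with vincristine and cisplatin as positive controls.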

SMILES	pIC50 [1]	pIC50 (KB/VJ300 [2])	pIC50 (PC-3)	pIC50 (LNCaP)	pIC50 (MCF7)	pIC50 (MDA-MB-231)	pIC50 (A549)	pIC50 (HCT-116)	pIC50 (HT-29)	pIC50 (KB/VJ300 [3])
C/C=C1/CN(C)[C@H]2Cc3c([nH]c4ccccc34)[C@@H](c3cc4c(cc3OC)[C@@]3(O)CCN5C[C@H]6C[C@H](CC)[C@H]5[C@@H](C6)C3=N4)C[C@H]1[C@@H]2C(=O)OC	< 5.00	4.52 to 5.00	5.25	< 5.00	< 5.00	< 5.00	< 5.00	5.01	5.14	5.04 to 5.05
C/C=C1/CN(C)[C@H]2Cc3c([nH]c4ccccc34)[C@@H](c3cc4c(cc3OC)C(=O)[C@@]3(CCN5C[C@H]6C[C@H](CC)[C@H]5[C@H]3C6)N4)C[C@H]1[C@@H]2C(=O)OC	5.08	5.04	5.06	5.00	5.03	5.11	5.04	5.15	5.54	5.48
COc1ccc(CCN(C)CCCC(C#N)(c2ccc(OC)c(OC)c2)C(C)C)cc1OC (stereo not given) [VERAPAMIL]	< 5.00	< 5.00	–	–	–	–	–	–	–	5.34
CC[C@]1(O)C[C@H]2CN(CCc3c([nH]c4ccccc34)[C@@](C(=O)OC)(c3cc4c(cc3OC)N(C=O)[C@H]3[C@@](O)(C(=O)OC)[C@H](OC(C)=O)[C@]5(CC)C=CCN6CC[C@]43[C@@H]65)C2)C1 [VINCRISTINE]	8.62	5.18	–	–	–	–	–	–	–	–
CC[C@@H]1CN(C)[C@H]2Cc3c([nH]c4ccccc34)[C@@H](c3cc4c(cc3OC)C(=O)[C@@]3(CCN5C[C@H]6C[C@H](CC)[C@H]5[C@H]3C6)N4)C[C@H]1[C@@H]2C(=O)OC	< 5.00	< 5.00	5.09	< 5.00	5.12	5.48	5.08	5.11	5.74	5.29
CC[C@@H]1CN(C)[C@H]2Cc3c([nH]c4ccccc34)[C@@H](c3cc4[nH]c5c(c4cc3OC)CCN3C[C@H]4C[C@H](CC)[C@H]3[C@H]5C4)C[C@H]1[C@@H]2C(=O)OC	5.10	5.08	5.46	< 5.00	5.47	5.55	< 5.00	5.54	6.04	5.03
C/C=C1/CN(C)[C@H]2Cc3c([nH]c4ccccc34)[C@@H](c3cc4[nH]c5c(c4cc3OC)CCN3C[C@H]4C[C@H]([C@@H](C)O)[C@H]3[C@H]5C4)C[C@H]1[C@@H]2C(=O)OC	5.09	5.14	5.24	< 5.00	5.06	5.41	5.01	5.52	5.92	< 5.00
C/C=C1/CN(C)[C@H]2Cc3c([nH]c4ccccc34)[C@@H](c3cc4[nH]c5c(c4cc3OC)CCN3C[C@H]4C[C@H](CC)[C@H]3[C@H]5C4)C[C@H]1[C@@H]2C(=O)OC	5.28	5.30	5.55	< 5.00	5.22	5.60	5.17	5.80	6.03	5.15
CC[C@@H]1CN(C)[C@H]2Cc3c([nH]c4ccccc34)[C@@H](c3cc4[nH]c5c(c4cc3OC)CCN3C[C@H]4C[C@H]([C@@H](C)O)[C@H]3[C@H]5C4)C[C@H]1[C@@H]2C(=O)OC	5.10	5.09	5.16	< 5.00	5.03	5.44	5.02	5.46	5.62	5.07
C/C=C1/CN2CC[C@]34C(=C(C=O)C1C[C@H]23)Nc1cc([C@H]2C[C@@H]3/C(=C\C)CN(C)[C@@H](Cc5c2[nH]c2ccccc52)[C@H]3C(=O)OC)ccc14	< 5.00	< 5.00	5.27	< 5.00	5.07	5.35	5.04	5.17	5.89	< 5.00
C/C=C1/CN(C)[C@H]2Cc3c([nH]c4ccccc34)[C@@H](c3c(OC)ccc4[nH]c5c(c34)CCN3C[C@H]4C[C@H](CC)[C@H]3[C@H]5C4)C[C@H]1[C@@H]2C(=O)OC	< 5.00	4.52 to 5.00	5.11	< 5.00	< 5.00	5.34	< 5.00	5.13	5.72	5.02 to 5.05
